Converted amounts (≈) assume the structure as drawn.

Holding throughout (type): functional
Experiment [1] has as its system Staphylococcus aureus. Description: Antibacterial activity against methicillin-resistant Staphylococcus aureus ATCC 43300 measured after 12 to 14 hrs. In short, it runs like this: (§1)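 In vitro double dilution method, run alongside fosfomycin sodium, ciprofloxacin and propineb as positive controls.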
For the next experiment, the system named is Bacillus cereus. Description: Antibacterial activity against Bacillus cereus CGMCC 1.1846 measured after 12 to 14 hrs. The procedure, abridged: (§2)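 Twofold (double) dilution method for in vitro antibacterial activity, with fosfomycin sodium, ciprofloxacin and propineb as positive controls.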
Experiment [2] relates to Staphylococcus aureus. Description: Antibacterial activity against Staphylococcus aureus CGMCC 1.8721 measured after 12 to 14 hrs. The procedure, abridged:
as §2

For a further experiment, the system named is Ralstonia solanacearum. Nature of the experiment: Antibacterial activity against Ralstonia solanacearum CGMCC 1.12711 measured after 12 to 14 hrs. The procedure, abridged: as §1

The term MIC denotes the least concentration at which growth counts as inhibited. As for `COC(=O)c1cc2c3ccccc3n(Cc3ccccc3Br)c2c(-c2cn(C(C)=O)c3ccccc23)n1`, the MIC against Staphylococcus aureus [1], against Bacillus cereus, against Staphylococcus aureus [2] and in the experiment on Ralstonia solanacearum was more than 100 µM each time.

Regarding `C[C@@H]1O[C@@H]1P(=O)(O)O` [PHOSPHOMYCIN DISODIUM], the MIC amounted to 50 µM against Staphylococcus aureus [1], 25 µM against Bacillus cereus, 100 µM with Staphylococcus aureus [2] and 50 µM against Ralstonia solanacearum.

For the molecule `OCc1cc2c3ccccc3n(Cc3ccccc3)c2c(-c2c[nH]c3ccccc23)n1`, the MIC in the experiment with Staphylococcus aureus [1] turned out to be 100 µM (≈ 40.3 µg/mL); in the experiment with Bacillus cereus it was 12.5 µM (≈ 5.04 µg/mL); in the experiment with Staphylococcus aureus [2] it was 12.5 µM (≈ 5.04 µg/mL); in the experiment with Ralstonia solanacearum, 12.5 µM (≈ 5.04 µg/mL).

`OCc1cc2c3ccccc3n(Cc3ccccc3Cl)c2c(-c2c[nH]c3ccccc23)n1`: the MIC against Staphylococcus aureus [1] is more than 100 µM; in the experiment with Bacillus cereus it was 50 µM (≈ 21.9 µg/mL); in the experiment with Staphylococcus aureus [2] it was 25 µM (≈ 10.9 µg/mL); in the experiment on Ralstonia solanacearum, 25 µM (≈ 10.9 µg/mL).

For the molecule `COC(=O)c1cc2c3ccccc3n(Cc3cccc(C(F)(F)F)c3)c2c(-c2cn(C(C)=O)c3ccccc23)n1`, the MIC against Staphylococcus aureus [1], in the experiment with Bacillus cereus, against Staphylococcus aureus [2] and with Ralstonia solanacearum was more than 100 µM each time.

Turning to `COC(=O)c1cc2c3ccccc3n(Cc3ccc(Br)cc3)c2c(-c2cn(C(C)=O)c3ccccc23)n1`, the minimum inhibitory concentration (MIC) against Staphylococcus aureus [1], against Bacillus cereus, against Staphylococcus aureus [2] and with Ralstonia solanacearum was more than 100 µM in each case.

Regarding `COC(=O)c1cc2c3ccccc3n(Cc3ccc(C(F)(F)F)cc3)c2c(-c2cn(C(C)=O)c3ccccc23)n1`, the minimum inhibitory concentration (MIC) in the experiment on Staphylococcus aureus [1], against Bacillus cereus, against Staphylococcus aureus [2] and with Ralstonia solanacearum was more than 100 µM in each case.

As for `OCc1cc2c3ccccc3n(Cc3ccccc3F)c2c(-c2c[nH]c3ccccc23)n1`, the MIC was more than 100 µM with Staphylococcus aureus [1], 50 µM (≈ 21.1 µg/mL) against Bacillus cereus, 25 µM (≈ 10.5 µg/mL) with Staphylococcus aureus [2] and 25 µM (≈ 10.5 µg/mL) against Ralstonia solanacearum.

Turning to `COC(=O)c1cc2c3ccccc3n(Cc3ccc(Cl)cc3)c2c(-c2cn(C(C)=O)c3ccccc23)n1`, the MIC in the experiment with Staphylococcus aureus [1], in the experiment with Bacillus cereus, with Staphylococcus aureus [2] and against Ralstonia solanacearum was more than 100 µM throughout.

Regarding `COC(=O)c1cc2c3ccccc3n(Cc3cccc(Cl)c3)c2c(-c2cn(C(C)=O)c3ccccc23)n1`, the MIC in the experiment on Staphylococcus aureus [1], against Bacillus cereus, in the experiment on Staphylococcus aureus [2] and against Ralstonia solanacearum was more than 100 µM throughout.

Regarding `OCc1cc2c3ccccc3n(Cc3cccc(Cl)c3)c2c(-c2c[nH]c3ccccc23)n1`, the MIC in the experiment with Staphylococcus aureus [1] was more than 100 µM; in the experiment on Bacillus cereus it was 25 µM (≈ 10.9 µg/mL); against Staphylococcus aureus [2], 25 µM (≈ 10.9 µg/mL); against Ralstonia solanacearum, 50 µM (≈ 21.9 µg/mL).

With `COC(=O)c1cc2c3ccccc3n(Cc3cccc(F)c3)c2c(-c2cn(C(C)=O)c3ccccc23)n1`, the MIC against Staphylococcus aureus [1], in the experiment on Bacillus cereus, with Staphylococcus aureus [2] and with Ralstonia solanacearum was more than 100 µM throughout.

Take `COC(=O)c1cc2c3ccccc3n(Cc3ccccc3F)c2c(-c2cn(C(C)=O)c3ccccc23)n1`: the MIC against Staphylococcus aureus [1], in the experiment with Bacillus cereus, with Staphylococcus aureus [2] and against Ralstonia solanacearum was more than 100 µM throughout.

`COC(=O)c1cc2c3ccccc3n(Cc3ccccc3C)c2c(-c2cn(C(C)=O)c3ccccc23)n1`: the MIC in the experiment with Staphylococcus aureus [1] is more than 100 µM; against Bacillus cereus, 100 µM (≈ 48.8 µg/mL); in the experiment on Staphylococcus aureus [2], more than 100 µM; against Ralstonia solanacearum it was more than 100 µM.

For `OCc1cc2c3ccccc3n(Cc3ccc(Cl)cc3)c2c(-c2c[nH]c3ccccc23)n1`, the MIC came out at 50 µM (≈ 21.9 µg/mL) with Staphylococcus aureus [1], 12.5 µM (≈ 5.47 µg/mL) in the experiment on Bacillus cereus, 25 µM (≈ 10.9 µg/mL) with Staphylococcus aureus [2] and 12.5 µM (≈ 5.47 µg/mL) with Ralstonia solanacearum.

Regarding `OCc1cc2c3ccccc3n(Cc3cccc(F)c3)c2c(-c2c[nH]c3ccccc23)n1`, the MIC in the experiment on Staphylococcus aureus [1] is more than 100 µM; in the experiment with Bacillus cereus it was 50 µM (≈ 21.1 µg/mL); with Staphylococcus aureus [2], 25 µM (≈ 10.5 µg/mL); against Ralstonia solanacearum it was 50 µM (≈ 21.1 µg/mL).

`OCc1cc2c3ccccc3n(Cc3cccc(Br)c3)c2c(-c2c[nH]c3ccccc23)n1`: the MIC is more than 100 µM against Staphylococcus aureus [1], 25 µM (≈ 12.1 µg/mL) against Bacillus cereus, 25 µM (≈ 12.1 µg/mL) against Staphylococcus aureus [2] and 25 µM (≈ 12.1 µg/mL) in the experiment with Ralstonia solanacearum.

Take `O=C(O)c1cn(C2CC2)c2cc(N3CCNCC3)c(F)cc2c1=O` [CIPROFLOXACIN]: the MIC with Staphylococcus aureus [1] was 12.5 µM (≈ 4.14 µg/mL); against Bacillus cereus, 6.25 µM (≈ 2.07 µg/mL); in the experiment on Staphylococcus aureus [2] it was 3.12 µM (≈ 1.04 µg/mL); in the experiment on Ralstonia solanacearum, 3.12 µM (≈ 1.04 µg/mL).

For `COC(=O)c1cc2c3ccccc3n(Cc3ccccc3Cl)c2c(-c2cn(C(C)=O)c3ccccc23)n1`, the MIC against Staphylococcus aureus [1] is more than 100 µM; against Bacillus cereus it was more than 100 µM; in the experiment with Staphylococcus aureus [2], 100 µM (≈ 50.8 µg/mL); in the experiment with Ralstonia solanacearum it was more than 100 µM.

`COC(=O)c1cc2c3ccccc3n(Cc3ccc(F)cc3)c2c(-c2cn(C(C)=O)c3ccccc23)n1`: the MIC against Staphylococcus aureus [1], against Bacillus cereus, with Staphylococcus aureus [2] and against Ralstonia solanacearum was more than 100 µM in each case.

As to `OCc1cc2c3ccccc3n(Cc3ccc(C(F)(F)F)cc3)c2c(-c2c[nH]c3ccccc23)n1`, the MIC against Staphylococcus aureus [1], against Bacillus cereus, in the experiment with Staphylococcus aureus [2] and in the experiment on Ralstonia solanacearum was 25 µM (≈ 11.8 µg/mL) throughout.

On to `OCc1cc2c3ccccc3n(Cc3ccccc3Br)c2c(-c2c[nH]c3ccccc23)n1`, for which the MIC in the experiment on Staphylococcus aureus [1] is more than 100 µM; against Bacillus cereus it was 25 µM (≈ 12.1 µg/mL); against Staphylococcus aureus [2], 12.5 µM (≈ 6.03 µg/mL); against Ralstonia solanacearum it was 50 µM (≈ 24.1 µg/mL).

As for `Cc1ccc(Cn2c3ccccc3c3cc(CO)nc(-c4c[nH]c5ccccc45)c32)cc1`, the MIC against Staphylococcus aureus [1] came out at 25 µM (≈ 10.4 µg/mL); in the experiment on Bacillus cereus, 25 µM (≈ 10.4 µg/mL); against Staphylococcus aureus [2], 25 µM (≈ 10.4 µg/mL); in the experiment on Ralstonia solanacearum it was 12.5 µM (≈ 5.22 µg/mL).

With `COC(=O)c1cc2c3ccccc3n(Cc3ccc(C)cc3)c2c(-c2cn(C(C)=O)c3ccccc23)n1`, the MIC in the experiment on Staphylococcus aureus [1], against Bacillus cereus, in the experiment with Staphylococcus aureus [2] and in the experiment on Ralstonia solanacearum was more than 100 µM each time.

Consider `COC(=O)c1cc2c3ccccc3n(Cc3cccc(Br)c3)c2c(-c2cn(C(C)=O)c3ccccc23)n1`, for which the MIC in the experiment with Staphylococcus aureus [1], with Bacillus cereus, against Staphylococcus aureus [2] and in the experiment on Ralstonia solanacearum was more than 100 µM each time.

In the case of `COC(=O)c1cc2c3ccccc3n(Cc3cccc(C)c3)c2c(-c2cn(C(C)=O)c3ccccc23)n1`, the minimum inhibitory concentration (MIC) against Staphylococcus aureus [1], in the experiment on Bacillus cereus, in the experiment on Staphylococcus aureus [2] and in the experiment on Ralstonia solanacearum was more than 100 µM each time.

`COC(=O)c1cc2c3ccccc3n(Cc3ccccc3C(F)(F)F)c2c(-c2cn(C(C)=O)c3ccccc23)n1`: the MIC against Staphylococcus aureus [1], with Bacillus cereus, against Staphylococcus aureus [2] and with Ralstonia solanacearum was more than 100 µM in each case.

For the molecule `Cc1ccccc1Cn1c2ccccc2c2cc(CO)nc(-c3c[nH]c4ccccc34)c21`, the minimum inhibitory concentration (MIC) with Staphylococcus aureus [1] was more than 100 µM; in the experiment on Bacillus cereus, 50 µM (≈ 20.9 µg/mL); with Staphylococcus aureus [2] it was 25 µM (≈ 10.4 µg/mL); in the experiment on Ralstonia solanacearum, 12.5 µM (≈ 5.22 µg/mL).

With `OCc1cc2c3ccccc3n(Cc3ccccc3C(F)(F)F)c2c(-c2c[nH]c3ccccc23)n1`, the minimum inhibitory concentration (MIC) with Staphylococcus aureus [1] worked out at 100 µM (≈ 47.1 µg/mL); against Bacillus cereus it was 50 µM (≈ 23.6 µg/mL); in the experiment with Staphylococcus aureus [2] it was 50 µM (≈ 23.6 µg/mL); with Ralstonia solanacearum, 50 µM (≈ 23.6 µg/mL).

`COC(=O)c1cc2c3ccccc3n(Cc3ccccc3)c2c(-c2cn(C(C)=O)c3ccccc23)n1`: the minimal inhibitory concentration (MIC) with Staphylococcus aureus [1], in the experiment with Bacillus cereus, against Staphylococcus aureus [2] and in the experiment with Ralstonia solanacearum was more than 100 µM in each case.

These data come from ChEMBL document CHEMBL4270603, “Computer-aided drug discovery: Novel 3,9-disubstituted eudistomin U derivatives as potent antibacterial agents” (Eur J Med Chem, 2018).
